As a reminder, the IC50 is the point on the concentration scale where inhibition reaches its midpoint. Lower therefore signals inhibition by little substance.

Here are results for eleven compounds from ChEMBL document CHEMBL1268863, “Bioactive Cycloperoxides Isolated from the Puerto Rican Sponge Plakortis halichondrioides” (J Nat Prod, 2010).

One experiment relates to Plasmodium falciparum. Kind of experiment: Antimicrobial activity against chloroquine-resistant Plasmodium falciparum W2. It counts as functional, organism-based. The procedure, abridged:
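Chloroquine-resistant W2 strain tested, with chloroquine as positive control; IC50 reported in µg/mL.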

Experiment [1] deals with A2058. Briefly: Cytotoxicity against human A2058 cells after 48 hrs by MTT assay. The settings on record: A2058, 48 h. The format is functional, cell-based. The procedure, abridged: (§1)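 Cells cultured in RPMI-1640 or DMEM with 10% FBS and penicillin/streptomycin at 37 °C, 5% CO2, then seeded at 5,000/well and left overnight. Compound given at 0.1, 0.5, 1, 5, 10, 20 and 50 µM for 48 h with a DMSO vehicle control. Viability read by MTS formazan absorbance at 490 nm, in quadruplicate, and IC50 derived from the dose series.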
(In general: Formazan colour is commonly taken as a measure of viable cells.)

Experiment [2] has as its system A2058. Briefly: Cytotoxicity against human A2058 cells at 10 uM after 48 hrs […]. The format is functional.
Experiment [3] relates to DU-145. Briefly: Cytotoxicity against human DU145 cells after 48 hrs by MTT assay. The format is functional, cell-based. The settings on record: DU-145, 48 h. The method in brief:
as §1

The test system of experiment [4] is DU-145. Kind of experiment: Cytotoxicity against human DU145 cells at 10 uM after 48 hrs […]. It counts as functional.
For experiment [5], the system named is Mycobacterium tuberculosis. Kind of experiment: Antimycobacterial activity Mycobacterium tuberculosis H37Rv. The format is functional, organism-based.

≈ marks a conversion by molar mass, not a printed value.

Turning to `CCCCCCCCCCCCCCCC[C@]1(C)C[C@@](C)(CC(=O)OC)OO1`, the IC50 was over 10 µg/mL with Plasmodium falciparum, over 10 µM with A2058 [1] and 8 µM with DU-145 [3]. The Activity came to 69% in the experiment on A2058 [2] and 38% with DU-145 [4].
Taken in the same sequence, the figures for `CCCCCCCCCCCCCCCC[C@@](C)(O)C[C@](C)(O)CC(=O)OC` were over 10 µg/mL, over 10 µM, over 10 µM, 79% and 81%.
On to `CCCCCCCCCCCCCCCC[C@]1(C)C[C@@](C)(O)CC(=O)O1`, for which the IC50 in the experiment on Plasmodium falciparum was over 10 µg/mL; in the experiment on A2058 [1], over 10 µM; with DU-145 [3], over 10 µM; in experiment [5], 30 µg/mL (≈ 81.4 µM). Moreover, the Activity was 60% in the experiment with A2058 [2] and 102% with DU-145 [4].
Turning to `CCCCCCCCCCCCCCCC[C@@](C)(O)C[C@]1(C)OC(=O)C[C@@H]1O`, the IC50 in the experiment with Plasmodium falciparum worked out at 0.6 µg/mL (≈ 1.51 µM); in the experiment on A2058 [1], 24 µM; with DU-145 [3] it was 24 µM; in experiment [5], 13 µg/mL (≈ 32.6 µM). In addition, the results for the Activity in the experiment with A2058 [2] and in the experiment on DU-145 [4] were 75% and 79%, respectively.
Turning to `CCCCCCCCCCCCCCCC[C@]1(C)C[C@]2(C)OC(=O)C[C@@H]2OO1`, the IC50 in the experiment with Plasmodium falciparum is 0.3 µg/mL (≈ 0.756 µM); in the experiment on A2058 [1], 0.8 µM; in the experiment with DU-145 [3], 2 µM; in experiment [5], 68 µg/mL (≈ 171 µM). Further, the Activity in the experiment with A2058 [2] was found to be 8%; in the experiment with DU-145 [4], 13%.
Regarding `C[C@@](O)(CCCCCCCCCc1ccc(O)cc1)C[C@]1(C)OC(=O)C[C@@H]1O`, the figures for the IC50 in the experiment on Plasmodium falciparum, with A2058 [1] and in the experiment on DU-145 [3] were 7 µg/mL (≈ 17.8 µM), over 10 µM and over 10 µM, respectively. Besides, the results for the Activity with A2058 [2] and in the experiment on DU-145 [4] were 81% and 95%, respectively.
Regarding `CC/C=C/C=C/C=C/CCCCCCCC[C@]1(C)C[C@@](C)(CC(=O)OC)OO1` [EPIPLAKINIC ACID F METHYL ESTER], the IC50 in the experiment with Plasmodium falciparum was 4 µg/mL (≈ 10.2 µM); with A2058 [1] it was over 10 µM; in the experiment on DU-145 [3], over 10 µM; in experiment [5], 62 µg/mL (≈ 158 µM). Also, the values for the Activity in the experiment with A2058 [2] and in the experiment on DU-145 [4] were 86% and 92%, respectively.
With `CC/C=C/C=C/C=C/CCCCCCCC[C@@]1(C)C[C@](C)(CC(=O)O)OO1` [EPIPLAKINIC ACID F], the IC50 in the experiment with Plasmodium falciparum is 3 µg/mL (≈ 7.92 µM); in the experiment with A2058 [1], over 10 µM; in the experiment with DU-145 [3] it was 1 µM; in experiment [5] it was 92 µg/mL (≈ 243 µM). For the same compound, the Activity was determined as 51% in the experiment on A2058 [2] and 15% in the experiment with DU-145 [4].
As for `C[C@]1(CC(=O)O)C[C@@](C)(CCCCCCCCC(=O)O)OO1` [EPIPLAKINIDIOIC ACID], the 50% inhibitory concentration (IC50) in the experiment with Plasmodium falciparum is 0.3 µg/mL (≈ 0.948 µM); in the experiment with A2058 [1], 3 µM; in the experiment with DU-145 [3], 4 µM. The Activity is reported as 23% in the experiment on A2058 [2] and 31% in the experiment on DU-145 [4].
For `C[C@@]1(CCCCCCCCCc2ccc(O)cc2)C[C@]2(C)OC(=O)C[C@@H]2OO1` [PLAKORTOLIDE F], the IC50 with A2058 [1] is over 10 µM; in the experiment on DU-145 [3], over 10 µM; in experiment [5] it was 59 µg/mL (≈ 151 µM). For the same compound, the Activity was 71% with A2058 [2] and 62% in the experiment on DU-145 [4].
On to `CC/C=C/C=C/C=C/CCCCCCCC[C@]1(C)C[C@]2(C)OC(=O)C[C@@H]2OO1` [PLAKORTOLIDE J], for which the IC50 is over 10 µg/mL in the experiment on Plasmodium falciparum, over 10 µM in the experiment on A2058 [1], over 10 µM in the experiment on DU-145 [3] and 71 µg/mL (≈ 182 µM) in experiment [5]. In addition, the results for the Activity in the experiment with A2058 [2] and with DU-145 [4] were 106% and 112%, respectively.
